In data set [1] the test system is Trypanosoma brucei. Put plainly: Antitrypanosomal activity against bloodstream form of Trypanosoma brucei 427 after 48 hrs by hemocytometer analysis. The data set is classed as functional, organism-based. The settings on record: Trypanosoma brucei, 427, 48 h.
Data set [2] in a line: Antagonist activity at NMDAR in rat cerebellar granule neurons assessed as inhibition of glutamate-induced calcium flux after 5 mins using FURA-2AM in presence of glycine. The data set is classed as functional. The procedure, abridged: (§1)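 Primary cerebellar granule neuron cultures grown on poly-L-lysine-coated glass coverslips and used after 7-14 days in vitro. Intracellular calcium recorded in real time over 1200 s. Cells were stimulated with NMDA or glutamate (100 μM, with 10 μM glycine), then given increasing cumulative compound concentrations. Percent inhibition at each concentration was fitted by non-linear regression (variable slope). At least three experiments on three culture batches.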

The subject of data set [3] is Feline coronavirus. Put plainly: Antiviral activity against Feline coronavirus assessed as inhibition of viral replication. It is filed as functional, organism-based. The procedure, abridged: (§2)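 Cell culture virus assays. Inhibition of virus replication and compound cytotoxicity were scored by microscopic examination and confirmed by a colorimetric MTS cell viability assay. Selectivity index is the ratio of cytotoxic to antiviral concentration.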

For data set [4], the system named is Respiratory syncytial virus. As to the kind of experiment: Antiviral activity against RSV assessed as inhibition of viral replication. It is filed as functional, organism-based. The procedure, abridged: as §2
A short description of data set [5]: Antagonist activity at NMDAR in rat cerebellar granule neurons assessed as inhibition of NMDA-induced calcium flux after 5 mins using FURA-2AM in presence of glycine. The data set is classed as functional. In short, it runs like this: as §1
Data set [6] has as its system Reovirus sp. Put plainly: Antiviral activity against Reovirus 1 assessed as inhibition of viral replication. It is filed as functional, organism-based. The procedure, abridged:
as §2

Data set [7] relates to Punta Toro virus. Put plainly: Antiviral activity against Punta Toro virus assessed as inhibition of viral replication. It is filed as functional, organism-based. The procedure, abridged: as §2
The subject of data set [8] is Vaccinia virus. Put plainly: Antiviral activity against Vaccinia virus assessed as inhibition of viral replication. It is filed as functional, organism-based. To be noted: Orthopoxvirus vaccinia. The procedure, abridged: as §2
Data set [9] concerns Coxsackievirus B4. As to the kind of experiment: Antiviral activity against Coxsackievirus B4 assessed as inhibition of viral replication. It is filed as functional, organism-based. In short, it runs like this:
as §2

Data set [10] concerns Human alphaherpesvirus 1. Put plainly: Antiviral activity against HSV1 assessed as inhibition of viral replication. The data set is classed as functional, organism-based. The procedure, abridged:
as §2

In data set [11] the test system is Sindbis virus. As to the kind of experiment: Antiviral activity against Sindbis virus assessed as inhibition of viral replication. The data set is classed as functional, organism-based. The procedure, abridged:
as §2

Data set [12] concerns Human alphaherpesvirus 2. As to the kind of experiment: Antiviral activity against HSV2 assessed as inhibition of viral replication. It is filed as functional, organism-based. The procedure, abridged:
as §2

Data set [13] has as its system Human respirovirus 3. As to the kind of experiment: Antiviral activity against Parainfluenza-3 virus assessed as inhibition of viral replication. The data set is classed as functional, organism-based. The procedure, abridged: as §2
Data set [14] has as its target Matrix protein 2 (Influenza A virus) (UniProt P06821). As to the kind of experiment: Inhibition of Influenza A virus (A/Puerto Rico/8/1934(H1N1)) M2 channel expressed in Xenopus oocytes at 100 uM by two-electrode voltage clamp assay. It is filed as cell-based. The settings on record: Oocyte.
For data set [15], the system named is Vesicular stomatitis virus. Put plainly: Antiviral activity against VSV in HeLa cells assessed as inhibition of viral replication. The data set is classed as functional, organism-based. In short, it runs like this: as §2
For data set [16], the system named is Vesicular stomatitis virus. Put plainly: Antiviral activity against VSV in human HEL cells assessed as viability by MTS based microscopy. The data set is classed as functional, organism-based. In short, it runs like this: as §2
Data set [17] in a line: Selectivity index, ratio of cytotoxicity for HeLa cells to ratio of EC50 for Vesicular stomatitis virus. It is filed as toxicity, cell-based. The settings on record: human, read-out: Selectivity Index. The procedure, abridged:
as §2

The test system of data set [18] is Trypanosoma brucei. Put plainly: Ratio of compound IC90 to rimantadine IC90 for bloodstream form of Trypanosoma brucei 427. The data set is classed as functional.
Data set [19] relates to Influenza A virus. As to the kind of experiment: Antiinfluenza activity against Influenza A virus (A/Puerto Rico/8/1934(H1N1)) assessed as inhibition of viral replication. It is filed as functional, organism-based. The procedure, abridged: as §2
Data set [20] deals with H3N2 subtype. As to the kind of experiment: Antiinfluenza activity against Influenza A virus (A/Hong Kong/7/1987(H3N2)) assessed as inhibition of viral replication. The data set is classed as functional, organism-based. The procedure, abridged: as §2
Data set [21] concerns Influenza B virus. Put plainly: Antiinfluenza activity against Influenza B virus (B/Hong Kong/05/1972) assessed as inhibition of viral replication. The data set is classed as functional. In short, it runs like this:
as §2

pEC50, pIC50: −log10 of the molar value. Calls of active or inactive are those of the source. The calls are words filed in the database; no cut-off is given here.

Sequence of Matrix protein 2 (Influenza A virus) (P06821 whole entry): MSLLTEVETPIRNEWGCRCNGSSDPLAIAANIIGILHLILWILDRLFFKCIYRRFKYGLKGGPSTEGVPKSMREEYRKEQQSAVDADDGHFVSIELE

On to `CN(Cc1ccccc1)C12CC3CC(C)(CC(C1)c1ccccc13)C2`, for which the pIC50 is 5.28 in [1], below 3.30 in [2] and below 3.70 in data set [5]. The 90% effect level in data set [1] (IC90) was put at 10.8 µM. Also, the result in [3], in data set [4], in data set [6], in [7], in data set [8] and in [9] was inactive. Also, the result in data set [10], in data set [11], in data set [12] and in data set [13] was inactive.
For the compound `CN(C)C12CC3CC(C)(CC(C1)c1ccccc13)C2`, the pIC50 in data set [1] is 5.70; in [2], 4.06; in [5] it was 4.93. In addition, in data set [1], it took 3.14 µM to reach the 90% level (IC90). For the same compound, the result in [3], in data set [4], in data set [6], in data set [7], in data set [8] and in data set [9] was inactive. For the same compound, the result in data set [10], in data set [11], in data set [12] and in [13] was inactive. The inhibition entry in [14] was “inactive”.
With `CC12CC3CC(N4CCCCC4)(CC(C1)c1ccccc13)C2`, the pIC50 in [2] is below 3.30; in data set [5], 4.00. In addition, the outcome in data set [3], in [4], in data set [16], in data set [6], in data set [7] and in [8] was inactive. The result in [9], in data set [10], in data set [11], in [12] and in data set [13] was inactive. In addition, the pEC50 in [15] was 4.27.
Compound `CC12CC3CC(C)(C1)CC(N)(C3)C2` [MEMANTINE] showed an IC90 in data set [1] of 21.4 µM.
For the compound `C#CCN(CC#C)C12CC3CC(C)(CC(C1)c1ccccc13)C2`, the pIC50 in data set [1] is 4.87; in data set [2], below 3.30; in data set [5] it was below 3.70. The IC90 in [1] is 21.6 µM. The outcome in data set [3], in [4], in data set [16], in data set [6], in [7] and in data set [8] was inactive. Also, the outcome in data set [9], in [10], in [11], in data set [12] and in [13] was inactive. In addition, the pEC50 in [15] was 5.40. The selectivity ratio in [17] stood at 25.
`C#CCNC12CC3CC(C)(CC(C1)c1ccccc13)C2`: the Ratio in data set [18] was above 4. Besides, the pIC50 in data set [1] is 5.70; in data set [2], below 3.30; in data set [5], 4.56. The compound further had an IC90 in [1] of 3.14 µM. For the same compound, the outcome in [3], in [4], in data set [6], in data set [7], in data set [8] and in data set [9] was inactive. In addition, the result in data set [10], in data set [11], in data set [12] and in data set [13] was inactive.
On to `CC12CC3CC(N)(CC(C1)c1ccccc13)C2`, for which the pIC50 is 5.32 in data set [1], 4.66 in [2] and 4.87 in data set [5]. In addition, the IC90 in [1] was 9.6 µM. In addition, the result in data set [3], in data set [4], in data set [6], in data set [7], in data set [8] and in data set [9] was inactive. Also, the outcome in [10], in data set [11], in data set [12] and in data set [13] was inactive. Besides, in data set [14], the inhibition entry was “inactive”.
In the case of `CC(N)C12CC3CC(CC(C3)C1)C2` (centres undefined) [RIMANTADINE], in data set [1], the 90% effect level (IC90) was put at 14 µM.
Consider `CNC12CC3CC(C)(CC(C1)c1ccccc13)C2`, for which the results for the pIC50 in data set [1], in data set [2] and in data set [5] were 5.35, 3.34 and 4.71, respectively. The same compound yielded an IC90 in data set [1] of 6.66 µM. Moreover, the outcome in [3], in [4], in data set [6], in [7], in [8] and in data set [9] was inactive. Moreover, the outcome in data set [10], in [11], in data set [12] and in [13] was inactive.
Regarding `CC12CC3CC(NCc4ccccc4)(CC(C1)c1ccccc13)C2`, the pIC50 in data set [1] is 5.52; in [2], below 3.30; in data set [5], below 3.70. In [1], this compound registered an IC90 of 6.55 µM. In data set [19], the pEC50 is 5.00. Moreover, the result in [3], in data set [4], in data set [20], in data set [6], in [7] and in [8] was inactive. The result in [9], in [10], in [11], in [21], in data set [12] and in data set [13] was inactive. Besides, the inhibition entry in data set [14] is “inactive”.
